Source: ChEMBL document CHEMBL1142577, “Asimitrin and 4-hydroxytrilobin, new bioactive annonaceous acetogenins from the seeds of Asimina triloba possessing a bis-tetrahydrofuran ring” (J Nat Prod, 2005)
Values after ≈ are worked out from the molar mass of the structure shown.

Columns and labels:
Artemia = test: Toxicity in brine shrimp; format: organism-based; settings: in vivo
Method in brief: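 Brine shrimp lethality test (BST) on brine shrimp larvae, run routinely on extracts, fractions and isolated compounds, with lethality as the read-out.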

A549 = test: Cytotoxicity against human A549 cells after 7 days by MTT assay; format: functional; settings: A549, 168 h, read-out: ED50 (the source's name)
Method in brief: (§1)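 Seven-day in vitro MTT cytotoxicity test on human tumour lines, run with adriamycin as positive control under standard protocols. Cell line origins: A-549 lung carcinoma, MCF-7 breast carcinoma, HT-29 colon adenocarcinoma, A-498 kidney carcinoma, PC-3 prostate adenocarcinoma, MIA PaCa-2 pancreatic carcinoma.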

MCF7 = test: Cytotoxicity against human MCF7 cells after 7 days by MTT assay; format: functional; settings: MCF7, 168 h, read-out: ED50 (the source's name); method in brief: as §1
HT-29 = test: Cytotoxicity against human HT-29 cells after 7 days by MTT assay; format: functional; method in brief: as §1
PC-3 = test: Cytotoxicity against human PC-3 cells after 7 days by MTT assay; format: functional; method in brief: as §1
MIA PaCa-2 = test: Cytotoxicity against human MIA PaCa2 cells after 7 days by MTT assay; format: functional; method in brief: as §1
A498 = test: Cytotoxicity against human A-498 cells after 7 days by MTT assay; format: functional; settings: A498, 168 h, read-out: ED50 (the source's name); method in brief: as §1

SMILES | LC50 (Artemia) [×10⁻² ug/ml] | EC50 (A549) [µg/mL] | EC50 (MCF7) [µg/mL] | ED50 (HT-29) | ED50 (PC-3) | ED50 (MIA PaCa-2) [×10⁻⁴ ug/ml] | EC50 (A498) [µg/mL] | EC50 (HT-29; Homo sapiens, HT-29, 168 h, read-out: ED50 (the source's name)) [µg/mL] | EC50 (PC-3; Homo sapiens, PC-3, 168 h, read-out: ED50 (the source's name)) [µg/mL] | EC50 (MIA PaCa-2; Homo sapiens, MIA PaCa-2, 168 h, read-out: ED50 (the source's name)) [ng/mL]
CCCCCCCCCC[C@@H](O)[C@H]1CC[C@@H]([C@H]2CC[C@H]([C@H](O)CCCCC(O)CCCCC[C@@H](O)CC3=C[C@H](C)OC3=O)O2)O1 (stereo not given in full) | 7 | 1.54 (≈ 2.41 µM) | 3.79 (≈ 5.93 µM) | 1.54 ×10⁻⁶ ug/ml | 2.01 ×10⁻⁴ ug/ml | 2.01 | 0.0362 (≈ 0.0567 µM) |  |  | 
CCCCCCCCCC[C@@H](O)[C@H]1CC[C@H]([C@H]2C[C@@H](O)[C@H]([C@H](O)CCCCCCCCCC[C@@H](O)CC3=C[C@H](C)OC3=O)O2)O1 [ASIMITRIN] | 2.07 | 1.19 (≈ 1.86 µM) | 2.12 (≈ 3.32 µM) | 1.19 ×10⁻⁴ ug/ml | 1.72 ×10⁻⁶ ug/ml | 2.11 | 0.75 (≈ 1.17 µM) |  |  | 
COc1cccc2c1C(=O)c1c(O)c3c(c(O)c1C2=O)C[C@@](O)(C(=O)CO)C[C@@H]3O[C@H]1C[C@H](N)[C@H](O)[C@H](C)O1 [DOXORUBICIN] |  | 0.00622 (≈ 0.0114 µM) | 0.953 (≈ 1.75 µM) |  |  |  | 0.00286 (≈ 0.00526 µM) | 0.0287 (≈ 0.0528 µM) | 0.0577 (≈ 0.106 µM) | 6.1 (≈ 0.0112 µM)
